Activity calls are given as the source filed them. No cut-off for these calls is given here.
Columns and labels:
[1] = species: Mus musculus; assay: (§1) Inhibition of Bodipy-cyclopamine binding to mouse FLAG-tagged Smo D477G mutant expressed in HEK293 cells after 3 hrs by Hoechst staining based fluorescence assay; format: cell-based
Procedure, shortened: (§2)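 Cells transiently transfected with mouse Flag-tagged Smo WT or D477G were washed in PBS/0.5% FBS, fixed 10 min in 4% paraformaldehyde and permeabilized with 0.2% Triton X-100. They were then incubated 3 h at 37 °C with Bodipy-cyclopamine 5 nM plus compound, with Hoechst nuclear stain. Green signal was scored in 3–4 fields per coverslip (20×) as % of binding with BC alone.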

[2] = as §1; format: cell-based; procedure, shortened: as §2
[3] = target: Protein smoothened (Mus musculus) (UniProt P56726); assay: Antagonist activity at Smo in Ptch1-/- mouse MEF assessed as inhibition of Hh signaling pathway by measuring suppression of Ptch1 mRNA expression at 5 uM after 48 hrs by qRT-PCR method
[4] = target: Protein smoothened (Mus musculus, UniProt P56726); assay: Inhibition of Bodipy-cyclopamine binding to mouse FLAG-tagged Smo expressed in HEK293 cells after 3 hrs by Hoechst staining based fluorescence assay; format: cell-based; procedure, shortened: as §2
[5] = target: Protein smoothened (Mus musculus) (UniProt P56726); assay: Antagonist activity at Smo in Ptch1+/- mouse medulloblastoma cells assessed as inhibition of Hh signaling pathway by measuring suppression of Gli2 mRNA expression at 10 uM after 24 hrs by qRT-PCR method
Procedure, shortened: (§3)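 Freshly isolated Ptch1± mouse MB cells in short-term culture, treated 24 h with compound (10 μM) or DMSO. mRNA measured by qRT-PCR against a calibrator (arbitrary units) and normalized to β2-microglobulin and HPRT. Mean ± SD of three independent experiments.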

[6] = target: Protein smoothened (Mus musculus) (UniProt P56726); assay: Antagonist activity at Smo in Ptch1+/- mouse medulloblastoma cells assessed as inhibition of Hh signaling pathway by measuring suppression of CycD2 mRNA expression at 10 uM after 24 hrs by qRT-PCR method; procedure, shortened: as §3
[7] = target: Protein smoothened (Mus musculus) (UniProt P56726); assay: Antagonist activity at Smo in mouse ASZ001 cells assessed as inhibition of Hh signaling pathway by measuring suppression of CycD1 mRNA expression at 10 uM after 48 hrs by qRT-PCR method; format: cell-based
Procedure, shortened: (§4)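 ASZ001 BCC cells (154CF medium, 2% chelated FBS, 0.05 mM CaCl2), treated 48 h with compound or DMSO. Transcripts quantified by qRT-PCR relative to a calibrator, normalized to β2-microglobulin and HPRT.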

[8] = target: Protein smoothened (Mus musculus) (UniProt P56726); assay: Antagonist activity at Smo in mouse ASZ001 cells assessed as inhibition of Hh signaling pathway by measuring suppression of CycD2 mRNA expression at 10 uM after 48 hrs by qRT-PCR method; format: cell-based; procedure, shortened: as §4
[9] = target: Protein smoothened (Mus musculus) (UniProt P56726); assay: Antagonist activity at Smo in Ptch1-/- mouse MEF assessed as inhibition of Hh signaling pathway by measuring suppression of HIP1 mRNA expression at 5 uM after 48 hrs by qRT-PCR method
[10] = target: Protein smoothened (Mus musculus) (UniProt P56726); assay: Antagonist activity at Smo in […]-stimulated mouse granule cell progenitors assessed as inhibition of Hh signaling pathway-dependent cell proliferation by measuring suppression of CycD1 protein expression at 5 uM after 24 hrs by Western blot method
[11] = target: Protein smoothened (Mus musculus) (UniProt P56726); assay: Antagonist activity at Smo in Ptch1+/- mouse medulloblastoma cells assessed as inhibition of Hh signaling pathway by measuring suppression of Gli1 mRNA expression at 10 uM after 24 hrs by qRT-PCR method; procedure, shortened: as §3
[12] = target: Protein smoothened (Mus musculus) (UniProt P56726); assay: Antagonist activity at Smo in mouse ASZ001 cells assessed as inhibition of Hh signaling pathway by measuring suppression of Gli1 mRNA expression at 10 uM after 48 hrs by qRT-PCR method; format: cell-based; procedure, shortened: as §4
[13] = target: Protein smoothened (Mus musculus) (UniProt P56726); assay: Antagonist activity at Smo in Ptch1-/- mouse MEF assessed as inhibition of Hh signaling pathway by measuring suppression of Gli2 mRNA expression at 5 uM after 48 hrs by qRT-PCR method
[14] = target: Protein smoothened (Mus musculus) (UniProt P56726); assay: Antagonist activity at Smo in […]-stimulated mouse granule cell progenitors assessed as inhibition of Hh signaling pathway-dependent cell proliferation by measuring suppression of N-Myc mRNA expression at 5 uM after 24 hrs by qRT-PCR method
[15] = target: Protein smoothened (Mus musculus) (UniProt P56726); assay: Antagonist activity at Smo in Ptch1-/- mouse MEF assessed as inhibition of Hh signaling pathway by measuring suppression of CycD2 mRNA expression at 5 uM after 48 hrs by qRT-PCR method
[16] = target: Protein smoothened (Mus musculus) (UniProt P56726); assay: Antagonist activity at Smo in […]-stimulated mouse granule cell progenitors assessed as inhibition of Hh signaling pathway-dependent cell proliferation by measuring suppression of Ptch1 mRNA expression at 5 uM after 24 hrs by qRT-PCR method
[17] = target: Protein smoothened (Mus musculus) (UniProt P56726); assay: Antagonist activity at Smo in Ptch1-/- mouse MEF assessed as inhibition of Hh signaling pathway by measuring suppression of Gli1 mRNA expression at 5 uM after 48 hrs by qRT-PCR method
[18] = target: Protein smoothened (Mus musculus) (UniProt P56726); assay: Antagonist activity at Smo in Ptch1+/- mouse medulloblastoma cells assessed as inhibition of Hh signaling pathway by measuring suppression of CycD1 mRNA expression at 10 uM after 24 hrs by qRT-PCR method; procedure, shortened: as §3
[19] = target: Protein smoothened (Mus musculus) (UniProt P56726); assay: Antagonist activity at Smo in Ptch1-/- mouse MEF assessed as inhibition of Hh signaling pathway by measuring suppression of CycD1 mRNA expression at 5 uM after 48 hrs by qRT-PCR method
[20] = target: Protein smoothened (Mus musculus) (UniProt P56726); assay: Antagonist activity at Smo in mouse ASZ001 cells assessed as inhibition of Hh signaling pathway by measuring suppression of Gli2 mRNA expression at 10 uM after 48 hrs by qRT-PCR method; format: cell-based; procedure, shortened: as §4
[21] = target: Protein smoothened (Mus musculus) (UniProt P56726); assay: Antagonist activity at Smo in Ptch1-/- mouse MEF assessed as inhibition of Hh signaling pathway by measuring suppression of Igf2 mRNA expression at 5 uM after 48 hrs by qRT-PCR method
[22] = target: Protein smoothened (Mus musculus) (UniProt P56726); assay: Antagonist activity at Smo in […]-stimulated mouse granule cell progenitors assessed as inhibition of Hh signaling pathway-dependent cell proliferation by measuring suppression of Gli2 mRNA expression at 5 uM after 24 hrs by qRT-PCR method
[23] = target: Protein smoothened (Mus musculus) (UniProt P56726); assay: Antagonist activity at Smo in mouse ASZ001 cells assessed as inhibition of Hh signaling pathway by measuring suppression of BMP2 mRNA expression at 10 uM after 48 hrs by qRT-PCR method; format: cell-based; procedure, shortened: as §4
[24] = target: Protein smoothened (Mus musculus) (UniProt P56726); assay: Antagonist activity at Smo in mouse ASZ001 cells assessed as inhibition of Hh signaling pathway by measuring suppression of Ptch1 mRNA expression at 10 uM after 48 hrs by qRT-PCR method; format: cell-based; procedure, shortened: as §4
[25] = target: Protein smoothened (Mus musculus) (UniProt P56726); assay: Antagonist activity at Smo in Ptch1+/- mouse medulloblastoma cells assessed as inhibition of Hh pathway dependent cell growth up to 72 hrs by trypan blue assay
Procedure, shortened: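 Primary MB cells freshly isolated from Ptch1± mouse tumours, used in short-term culture to keep Hh sensitivity; compound 10 μM or DMSO control; viable cells counted by trypan blue after 24, 48 and 72 h. Mean ± SD of three independent experiments.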

[26] = target: Protein smoothened (Mus musculus) (UniProt P56726); assay: Antagonist activity at Smo in […]-stimulated mouse granule cell progenitors assessed as inhibition of Hh signaling pathway-dependent cell proliferation by measuring suppression of CycD1 mRNA expression at 5 uM after 24 hrs by qRT-PCR method
[27] = target: Protein smoothened (Mus musculus) (UniProt P56726); assay: Antagonist activity at Smo in […]-stimulated mouse granule cell progenitors assessed as inhibition of Hh signaling pathway-dependent cell proliferation by measuring suppression of NMyc protein expression at 5 uM after 24 hrs by Western blot method
[28] = target: Protein smoothened (Mus musculus) (UniProt P56726); assay: Antagonist activity at Smo in […]-stimulated mouse granule cell progenitors assessed as inhibition of Hh signaling pathway-dependent cell proliferation by measuring suppression of Gli1 protein expression at 5 uM after 24 hrs by Western blot method
[29] = target: Protein smoothened (Mus musculus) (UniProt P56726); assay: Antagonist activity at Smo in […]-stimulated mouse granule cell progenitors assessed as inhibition of Hh signaling pathway-dependent cell proliferation by measuring suppression of Gli1 mRNA expression at 5 uM after 24 hrs by qRT-PCR method
[30] = target: Protein smoothened (Mus musculus) (UniProt P56726); assay: Antagonist activity at Smo in mouse ASZ001 cells assessed as inhibition of Hh pathway dependent cell growth up to 72 hrs by trypan blue assay; format: cell-based
Procedure, shortened: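 ASZ001 BCC cells grown in 154CF medium with 2% Chelex-chelated FBS and 0.05 mM CaCl2, treated with compound or DMSO control; viable cells counted by trypan blue after 24, 48 and 72 h.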

[31] = target: Protein smoothened (Mus musculus) (UniProt P56726); assay: Antagonist activity at Smo in […]-stimulated mouse granule cell progenitors assessed as inhibition of Hh signaling pathway-dependent cell proliferation by measuring suppression of CycD2 mRNA expression at 5 uM after 24 hrs by qRT-PCR method
[32] = target: Protein smoothened (Mus musculus) (UniProt P56726); assay: Antagonist activity at Smo in Ptch1+/- mouse medulloblastoma cells assessed as inhibition of Hh signaling pathway by measuring suppression of Ptch1 mRNA expression at 10 uM after 24 hrs by qRT-PCR method; procedure, shortened: as §3

Sequence of Protein smoothened (Mus musculus) (P56726 whole entry): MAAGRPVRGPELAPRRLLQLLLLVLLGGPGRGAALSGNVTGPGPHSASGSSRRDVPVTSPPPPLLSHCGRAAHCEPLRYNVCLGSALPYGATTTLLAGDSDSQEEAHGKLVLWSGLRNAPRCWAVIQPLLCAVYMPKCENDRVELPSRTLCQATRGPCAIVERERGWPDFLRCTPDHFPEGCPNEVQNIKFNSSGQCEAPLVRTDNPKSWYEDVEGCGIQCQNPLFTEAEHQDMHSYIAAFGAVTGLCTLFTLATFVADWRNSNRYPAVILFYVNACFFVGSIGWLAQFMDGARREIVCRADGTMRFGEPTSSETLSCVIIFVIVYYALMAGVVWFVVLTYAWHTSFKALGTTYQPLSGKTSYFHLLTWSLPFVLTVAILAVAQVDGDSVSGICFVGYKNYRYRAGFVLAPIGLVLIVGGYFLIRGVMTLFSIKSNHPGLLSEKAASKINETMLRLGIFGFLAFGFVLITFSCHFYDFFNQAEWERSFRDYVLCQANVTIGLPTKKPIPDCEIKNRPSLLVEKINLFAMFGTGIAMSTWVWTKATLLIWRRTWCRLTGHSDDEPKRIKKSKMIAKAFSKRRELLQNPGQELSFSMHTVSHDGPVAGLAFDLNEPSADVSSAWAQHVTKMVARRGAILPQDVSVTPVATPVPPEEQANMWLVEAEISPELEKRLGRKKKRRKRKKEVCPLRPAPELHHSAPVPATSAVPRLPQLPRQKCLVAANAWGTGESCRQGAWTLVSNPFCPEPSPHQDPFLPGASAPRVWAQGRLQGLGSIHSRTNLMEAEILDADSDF
Sequence of Protein smoothened (P56726 whole entry): as above

Row | IC50 [2] | inhibition [3] | IC50 [4] | inhibition [5] | inhibition [6] | inhibition [7] | inhibition [8] | inhibition [9] | inhibition [10] | inhibition [11] | inhibition [12] | inhibition [13] | inhibition [14] | inhibition [15] | inhibition [16] | inhibition [17] | inhibition [18] | inhibition [19] | inhibition [20] | Compound | inhibition [1] | further results
1 | 12.4 µM | Active | 13.8 µM | Active | Active | Active | Active | Active | Active | Active | Active | Active | Active | Active | Active | Active | Active | Active | Active | COc1cccc(C(=O)c2c(-c3ccccc3)[nH]c3ccccc3c2=O)c1 | Dose-dependent effect | inhibition [21]: Active; inhibition [22]: Active; inhibition [23]: Active; inhibition [24]: Active; growth inhibition (GI) [25]: Dose-dependent effect; inhibition [26]: Active; inhibition [27]: Active; inhibition [28]: Active; inhibition [29]: Active; growth inhibition (GI) [30]: Dose-dependent effect; inhibition [31]: Active; inhibition [32]: Active
2 | 29.4 µM | Active | 24 µM | Active | Active | Active | Active | Active | Active | Active | Active | Active | Active | Active | Active | Active | Active | Active | Active | O=C(c1ccccc1)c1c(-c2ccccc2)[nH]c2ccc(Br)cc2c1=O | Dose-dependent effect | inhibition [21]: Active; inhibition [22]: Active; inhibition [23]: Active; inhibition [24]: Active; growth inhibition (GI) [25]: Dose-dependent effect; inhibition [26]: Active; inhibition [27]: Active; inhibition [28]: Active; inhibition [29]: Active; growth inhibition (GI) [30]: Dose-dependent effect; inhibition [31]: Active; inhibition [32]: Active

Source: ChEMBL document CHEMBL3997801, “Design, Palladium-Catalyzed Synthesis, and Biological Investigation of 2-Substituted 3-Aroylquinolin-4(1H)-ones as Inhibitors of the Hedgehog Signaling Pathway” (J Med Chem, 2017)
